Source: PMC10825549 (JID Innovations, 2023)

Tests used:
BTK = BTK (Homo sapiens, UniProt Q06187); assay: IC50 for kinases of potential cross-over; format: biochemical
[1] = test system: moderate or severe atopic dermatitis; assay: Phase 2a study ATI-1777-AD-201: efficacy; format: in vivo, human
Procedure, shortened: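 Randomized 1:1, double-blind, vehicle-controlled, 14 US sites; stratified by severity. Adults 18–65 with moderate/severe AD (IGA 3–4, 3–20% BSA). Up to 8 ml 2.0% w/w solution or vehicle applied twice daily for 28 days, 2-week follow-up. mEASI, IGA, BSA assessed days 8, 15, 28; PP-NRS tracked. MMRM, 1-sided tests, full analysis set (23 vs 25).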

CYP1A2 = CYP1A2 (Homo sapiens, UniProt P05177); assay: Cytochrome P450 phenotyping; format: in vitro ADME; conditions: recombinant human CYP1A2; with NADPH; 60 minutes; n = 1
Procedure, shortened: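 Recombinant human CYPs prepared at CYP1A2 200 nM, CYP2B6/2C8 250 nM, CYP2C9 100 nM, CYP2D6 50 nM. Test compound added as 2 μM DMSO dosing solution on ice. Plate prewarmed, then 8 mM NADPH solution or blank buffer added. Incubation 60 min (1A2, 2B6, 2C8) or 30 min (2C9, 2D6). Stopped with acetonitrile plus internal standard; supernatant by LC-MS/MS; n = 1.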

RSK2 = RSK2 (Homo sapiens, UniProt P51812); assay: IC50 for kinases of potential cross-over; format: biochemical
[2] = Phase 2a study ATI-1777-AD-201: plasma pharmacokinetics; format: in vivo, human
Procedure, shortened: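 Participants with moderate/severe AD applied 2% topical solution twice daily for 4 weeks. Plasma test compound measured by sparse sampling, 8 samples per participant. Concentrations expressed relative to the Jak1/3 IC50.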

Jak1/3 = assay: IC50 of ATI-1777 for inhibiting Jak1/3 used as plasma reference level; conditions: reference level for plasma concentrations; assay not described
KDR (VEGFR2) = KDR (VEGFR2) (Homo sapiens, UniProt P35968); assay: IC50 for kinases of potential cross-over; format: biochemical
Jak1 = Jak1 (Homo sapiens, UniProt P23458); assay: Inhibition of catalytic domain activity, Jak1; format: biochemical
Procedure, shortened: (§1)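 Z′-LYTE biochemical kinase assay run by the vendor per manufacturer's protocol. Each kinase plate carried 0%/100% phosphorylation and 0%/100% inhibition controls. Development-reaction and compound-fluorescence interference controls at each compound concentration. n = 1 per kinase.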

Aurora A = Aurora A (Homo sapiens, UniProt O14965); assay: IC50 for kinases of potential cross-over; format: biochemical
Jak1/2 = assay: Inhibition of IFN-γ-induced STAT phosphorylation in PBMCs; format: cell-based; conditions: Homo sapiens, PBMC, read-out: IC50 Mean ± SD
Procedure, shortened: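 Ficoll-isolated human PBMCs, cryopreserved, thawed into RPMI/10% heat-inactivated FBS assay medium, 200,000 cells/well. Serially diluted test compound (final 20 μM to 2 × 10−6 μM) or 0.1% DMSO vehicle preincubated 1 h at 37 °C. Cytokine then added for 5–10 min, followed by 30 min shaking at 4 °C and lysis. Phospho-STAT5/STAT4 by MSD immunoassay, phospho-STAT1 by ELISA. IC50 reported as mean ± SD.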

Jak2 = Jak2 (Homo sapiens, UniProt O60674); assay: Inhibition of catalytic domain activity, Jak2; format: biochemical
Procedure, shortened: as §1

[3] = day 28, 2% topical solution twice daily, n = 23

Sequence of RSK2 (P51812 whole entry): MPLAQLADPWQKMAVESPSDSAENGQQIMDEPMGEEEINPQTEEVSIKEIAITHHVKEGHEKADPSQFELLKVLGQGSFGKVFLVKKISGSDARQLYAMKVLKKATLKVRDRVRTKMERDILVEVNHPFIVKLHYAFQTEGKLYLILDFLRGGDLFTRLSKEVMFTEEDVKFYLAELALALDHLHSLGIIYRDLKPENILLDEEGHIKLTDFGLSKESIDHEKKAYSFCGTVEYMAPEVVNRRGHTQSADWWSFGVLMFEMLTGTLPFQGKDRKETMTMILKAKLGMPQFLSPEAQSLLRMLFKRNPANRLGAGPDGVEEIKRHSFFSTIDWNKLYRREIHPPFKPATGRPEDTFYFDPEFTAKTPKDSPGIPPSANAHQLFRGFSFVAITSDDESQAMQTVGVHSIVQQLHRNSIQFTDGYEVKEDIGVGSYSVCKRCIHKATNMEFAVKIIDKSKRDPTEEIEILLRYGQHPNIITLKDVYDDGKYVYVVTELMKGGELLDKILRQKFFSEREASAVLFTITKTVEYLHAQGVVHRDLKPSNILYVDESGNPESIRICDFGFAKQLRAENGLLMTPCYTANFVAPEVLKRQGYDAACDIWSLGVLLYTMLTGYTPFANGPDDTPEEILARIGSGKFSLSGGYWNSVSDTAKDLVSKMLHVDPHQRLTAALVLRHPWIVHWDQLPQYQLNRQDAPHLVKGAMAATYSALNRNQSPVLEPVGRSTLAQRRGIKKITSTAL
Sequence of KDR (VEGFR2) (P35968 20-1356): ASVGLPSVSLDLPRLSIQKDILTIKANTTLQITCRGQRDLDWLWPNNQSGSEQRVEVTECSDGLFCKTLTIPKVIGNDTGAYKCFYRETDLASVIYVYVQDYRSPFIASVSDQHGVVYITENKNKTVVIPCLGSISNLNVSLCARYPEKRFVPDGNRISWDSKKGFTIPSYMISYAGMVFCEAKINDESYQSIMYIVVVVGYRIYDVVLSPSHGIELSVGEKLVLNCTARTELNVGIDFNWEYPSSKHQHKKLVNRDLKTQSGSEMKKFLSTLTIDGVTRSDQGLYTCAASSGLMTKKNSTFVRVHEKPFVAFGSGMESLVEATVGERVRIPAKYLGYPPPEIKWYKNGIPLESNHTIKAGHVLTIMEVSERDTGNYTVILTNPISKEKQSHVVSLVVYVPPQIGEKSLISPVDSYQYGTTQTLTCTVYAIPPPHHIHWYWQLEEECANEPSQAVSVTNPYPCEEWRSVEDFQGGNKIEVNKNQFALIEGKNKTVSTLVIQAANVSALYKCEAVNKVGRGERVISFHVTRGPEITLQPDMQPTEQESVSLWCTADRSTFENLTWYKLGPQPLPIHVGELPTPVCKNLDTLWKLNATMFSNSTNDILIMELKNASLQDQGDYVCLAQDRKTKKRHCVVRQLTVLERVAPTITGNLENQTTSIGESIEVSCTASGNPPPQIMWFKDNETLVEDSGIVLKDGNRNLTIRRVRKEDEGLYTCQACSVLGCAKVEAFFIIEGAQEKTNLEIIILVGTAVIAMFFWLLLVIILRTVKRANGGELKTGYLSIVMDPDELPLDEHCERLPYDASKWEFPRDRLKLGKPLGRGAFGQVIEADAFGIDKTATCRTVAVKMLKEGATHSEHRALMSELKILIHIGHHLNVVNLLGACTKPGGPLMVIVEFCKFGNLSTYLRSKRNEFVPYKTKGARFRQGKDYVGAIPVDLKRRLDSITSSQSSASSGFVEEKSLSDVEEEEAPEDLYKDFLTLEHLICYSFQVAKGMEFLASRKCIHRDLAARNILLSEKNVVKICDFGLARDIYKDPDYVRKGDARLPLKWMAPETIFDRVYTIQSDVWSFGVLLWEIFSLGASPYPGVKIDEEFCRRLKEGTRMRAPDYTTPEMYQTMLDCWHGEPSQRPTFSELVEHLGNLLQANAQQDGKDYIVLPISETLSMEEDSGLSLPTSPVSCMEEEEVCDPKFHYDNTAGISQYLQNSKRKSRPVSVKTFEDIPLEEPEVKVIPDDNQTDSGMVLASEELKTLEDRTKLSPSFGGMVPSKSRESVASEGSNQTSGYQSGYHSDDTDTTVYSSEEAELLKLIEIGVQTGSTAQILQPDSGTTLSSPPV
Sequence of Jak1 (P23458 875-1153 limits assumed): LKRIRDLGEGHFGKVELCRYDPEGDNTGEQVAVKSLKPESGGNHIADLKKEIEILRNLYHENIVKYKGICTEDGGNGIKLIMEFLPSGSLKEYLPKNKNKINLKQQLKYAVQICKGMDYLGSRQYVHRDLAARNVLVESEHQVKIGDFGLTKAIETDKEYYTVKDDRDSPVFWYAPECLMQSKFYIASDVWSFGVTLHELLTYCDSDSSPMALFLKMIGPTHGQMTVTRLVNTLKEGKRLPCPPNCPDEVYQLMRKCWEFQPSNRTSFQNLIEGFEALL
Sequence of BTK (Q06187 whole entry): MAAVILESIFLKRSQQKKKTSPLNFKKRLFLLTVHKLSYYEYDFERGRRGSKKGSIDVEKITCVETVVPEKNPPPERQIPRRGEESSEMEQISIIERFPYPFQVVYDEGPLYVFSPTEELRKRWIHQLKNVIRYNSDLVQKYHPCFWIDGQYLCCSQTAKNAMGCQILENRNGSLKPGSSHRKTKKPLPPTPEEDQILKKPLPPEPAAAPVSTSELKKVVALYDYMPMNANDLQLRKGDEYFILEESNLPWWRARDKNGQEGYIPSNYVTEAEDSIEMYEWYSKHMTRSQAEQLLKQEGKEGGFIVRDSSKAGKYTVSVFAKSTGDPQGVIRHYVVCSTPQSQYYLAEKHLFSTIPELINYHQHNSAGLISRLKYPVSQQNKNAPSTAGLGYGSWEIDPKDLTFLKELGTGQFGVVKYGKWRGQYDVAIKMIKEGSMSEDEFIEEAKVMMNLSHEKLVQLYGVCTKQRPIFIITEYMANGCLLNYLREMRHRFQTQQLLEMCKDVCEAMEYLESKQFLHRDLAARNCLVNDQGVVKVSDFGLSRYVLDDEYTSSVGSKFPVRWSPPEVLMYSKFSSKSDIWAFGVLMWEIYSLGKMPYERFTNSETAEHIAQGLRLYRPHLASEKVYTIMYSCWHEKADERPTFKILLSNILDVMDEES
Sequence of Aurora A (O14965 whole entry): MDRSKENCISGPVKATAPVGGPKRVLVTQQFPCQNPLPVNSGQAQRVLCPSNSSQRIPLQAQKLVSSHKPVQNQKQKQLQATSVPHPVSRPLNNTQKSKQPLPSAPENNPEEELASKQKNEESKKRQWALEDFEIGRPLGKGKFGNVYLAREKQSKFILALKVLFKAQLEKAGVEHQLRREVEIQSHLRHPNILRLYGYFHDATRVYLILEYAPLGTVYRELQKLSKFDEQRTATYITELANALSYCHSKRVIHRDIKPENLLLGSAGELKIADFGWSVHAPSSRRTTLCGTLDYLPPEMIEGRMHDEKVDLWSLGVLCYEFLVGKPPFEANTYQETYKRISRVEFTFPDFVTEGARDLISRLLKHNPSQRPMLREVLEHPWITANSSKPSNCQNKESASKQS
Sequence of CYP1A2 (P05177 whole entry): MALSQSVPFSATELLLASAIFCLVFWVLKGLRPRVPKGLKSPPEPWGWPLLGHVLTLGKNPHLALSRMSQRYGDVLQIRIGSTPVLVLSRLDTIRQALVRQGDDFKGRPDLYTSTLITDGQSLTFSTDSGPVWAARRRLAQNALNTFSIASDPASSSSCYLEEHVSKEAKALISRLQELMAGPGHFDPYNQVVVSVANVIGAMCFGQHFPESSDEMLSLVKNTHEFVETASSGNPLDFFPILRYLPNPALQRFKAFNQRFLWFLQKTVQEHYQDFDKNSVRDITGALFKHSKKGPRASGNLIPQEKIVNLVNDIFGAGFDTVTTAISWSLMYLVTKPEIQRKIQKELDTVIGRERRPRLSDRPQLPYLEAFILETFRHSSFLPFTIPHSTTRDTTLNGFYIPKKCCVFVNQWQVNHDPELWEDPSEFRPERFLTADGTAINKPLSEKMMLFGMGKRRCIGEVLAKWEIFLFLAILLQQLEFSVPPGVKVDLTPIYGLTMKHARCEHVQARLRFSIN
Sequence of Jak2 (O60674 849-1124 limits assumed): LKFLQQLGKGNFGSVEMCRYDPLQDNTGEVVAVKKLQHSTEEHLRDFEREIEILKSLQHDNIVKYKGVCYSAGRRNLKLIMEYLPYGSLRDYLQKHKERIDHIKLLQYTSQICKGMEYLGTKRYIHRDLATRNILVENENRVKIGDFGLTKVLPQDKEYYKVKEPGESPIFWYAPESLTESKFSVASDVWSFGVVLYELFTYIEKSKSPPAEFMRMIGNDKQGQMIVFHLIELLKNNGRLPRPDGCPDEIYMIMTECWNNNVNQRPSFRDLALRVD

CCOC(=O)c1cnc2[nH]ccc2c1N[C@@H]1CCCN(C(=O)CC#N)C1 [ATI-1777, ethyl (R)-4-((1-(2-cyanoacetyl)piperidin-3-yl)amino)-1H-pyrrolo[2,3-b]pyridine-5-carboxylate]
IC50 (BTK): 210 nM | Fold Selectivity (BTK; BTK vs Jak1 (= 1)): 140 fold | least squared means change from baseline of PP-NRS score ([1]; SE = 0.548, P = .060 vs vehicle): −2.92 | BSA affected by AD, change from baseline ([1]; day 8): −1.55% | BSA affected by AD, change from baseline ([1]; day 15): −3.33% | participants achieving a 50% reduction in mEASI [1, 3]: 91.3% | participants achieving a 75% reduction in mEASI [1, 3]: 65.2% | BSA affected by AD, change from baseline ([1]; day 28, P < .001 vs vehicle): −5.59% | percentage reduction from baseline in mEASI score ([1]; day 28, mixed model for repeated measures without imputation, SE = 5.943): 78.46% | participants achieving an IGA score of 0 or 1 with ≥2 point improvement ([1]; end of treatment period (day 28), P = .131 vs vehicle, n = 23): 39.1% | Percentage Remaining (CYP1A2): 55.7% | IC50 (RSK2): 1050 nM | Fold Selectivity (RSK2; RSK2 vs Jak1 (= 1)): 700 fold | all plasma concentrations relative to IC50 for Jak1/3 ([2]; IC50 45 ng/ml): less than half of the IC50 | plasma concentrations relative to inhibitory concentrations for Jak1/2 ([2]; all plasma concentrations): below IC10 | mean plasma concentration as percentage of the IC50 for Jak1/3 ([2]; each timepoint, IC50 45 ng/ml): < 5% | participants with samples with concentrations >10% of the IC50 for Jak1/3 ([2]; in vivo): Three | IC50 of ATI-1777 for inhibiting Jak1/3 (Jak1/3): 0.045 µg/mL | IC50 (KDR (VEGFR2)): 127 nM | Fold Selectivity (KDR (VEGFR2); KDR (VEGFR2) vs Jak1 (= 1)): 85 fold | IC50 (Jak1): 1.5 nM | Fold Selectivity (Jak1; Jak1 reference line of Table 2): 1 fold | IC50 (Aurora A): 641 nM | Fold Selectivity (Aurora A; Aurora A vs Jak1 (= 1)): 427 fold | IC50 (Jak1/2): 97 ± 34 nM | IC50 (Jak2): 7.1 nM
